The source of these data is ChEMBL document CHEMBL1127445, “Structure-activity study of 5-substituted 1-carbobenzoxy-2-iminohydantoins as potential anticonvulsant agents” (J Med Chem, 1994).

Activity calls are given as the source filed them. The rule behind the calls is not given here.

Data set [1] relates to Mus musculus. Description: Tested for the ability to protect against maximal electroshock seizure test; NA= Not active up to 300 mg/kg. The class given is functional, organism-based. Also on record: dose 300 mg/kg. In outline:
(§1)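 Adult male Swiss Webster mice (20–25 g) received drug ip (10 mL/kg) in normal saline or as a 1% CMC suspension. At least three dose groups of 4–8 mice were used, tested at 0.5 h. Maximal electroshock used a 50 mA current. ED50 is in mg/kg; time of peak effect was not determined; doses went up to 300 mg/kg.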

Data set [2] has as its system Mus musculus. Description: Tested for the ability to protect against subcutaneous pentylenetetrazole seizure test; NA= Not active up to 300 mg/kg. In kind it is functional, organism-based. Also on record: dose 300 mg/kg. In outline:
(§2)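 Male Swiss Webster mice (20–25 g) were dosed ip (10 mL/kg; saline or 1% CMC suspension), with ≥3 groups of 4–8 mice. At 0.5 h, pentylenetetrazole 85 mg/kg was given sc into the neck fold, and mice were watched for 30 min. Protection meant absence of clonic spasms lasting ≥5 s. ED50 is in mg/kg; doses went up to 300 mg/kg.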

For data set [3], the species on record is Mus musculus. The experiment in a line: Tested for the ability to protect against maximal electroshock seizure test. In kind it is functional. In outline:
as §1
On the technique in general: In the maximal electroshock model the usual endpoint is tonic extension of the hind limbs.

The subject of data set [4] is Mus musculus. Description: Tested for the ability to protect against subcutaneous pentylenetetrazole seizure test. The class given is functional. The conditions noted are these: sc. In outline:
as §2

In data set [5] the test system is Mus musculus. Description: Tested for the ability to protect against subcutaneous pentylenetetrazole seizure test; Previously tested. The class given is functional. The conditions noted are these: sc.
In data set [6] the test system is Mus musculus. Description: Anticonvulsant activity in the in the subcutaneous pentylenetetrazole seizure test in the mice. In kind it is functional. The settings on record: sc. In outline: (§3)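 Phase II quantification in mice was run by the NIH ADD Program. Compounds were given ip, and ED50 (mg/kg) was read at the time of peak effect. The protective index is TD50 (rotorod ataxia) divided by ED50 in the MES or scMET test.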

Data set [7] is described as follows: Tested for median toxic dose in rotarod ataxia test for neurological toxicity in mice. The class given is organism-based. The conditions noted are these: mouse, in vivo. In outline: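 Neurotoxicity was measured in mice by the NIH ADD Program using the rotorod ataxia test. Drug was given ip, and the median toxic dose (mg/kg) was measured at the time of peak deficit.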
A general note: The rotarod test checks motor coordination on a turning rod.

Data set [8] relates to Mus musculus. The experiment in a line: Intraperitoneal anticonvulsant activity in the maximal electroshock seizure test expressed as median effective dose in phase II trial in mice. The conditions noted are these: ip.
The subject of data set [9] is Mus musculus. The experiment in a line: Tested for the ability to protect against subcutaneous pentylenetetrazole seizure test; Activity at 300 mg/kg but ED50 can not be estimated. The arrangement: dose 300 mg/kg. The class given is functional, organism-based. In outline: as §2
Data set [10] deals with Mus musculus. Description: Anticonvulsant activity of the substance upon subcutaneous administration in pentylenetetrazole seizure test in mice. The settings on record: ip, in the assay text read “upon intraperitoneal administration” for “upon subcutaneous administration”. The class given is functional. In outline:
as §3

The nature of data set [11]: Protective index is the ratio between TD50 and ED50 values in subcutaneous pentylenetetrazole seizure test (scMET). The class given is functional. In outline: as §3
A short description of data set [12]: Protective index is the ratio between TD50 and ED50 values in maximal electroshock seizure test (MES). The class given is functional. In outline:
as §3

The test system of data set [13] is Mus musculus. Description: Tested for the ability to protect against subcutaneous pentylenetetrazole seizure test; Activity at 300 mg/kg but ED50 cannot be estimated. Also on record: dose 300 mg/kg. The class given is functional, organism-based. In outline:
as §2

In data set [14] the test system is Mus musculus. The experiment in a line: Anticonvulsant activity of the substance upon subcutaneous administration in pentylenetetrazole seizure test in mice; NA= Not active. In kind it is functional, organism-based.
For data set [15], the system named is Mus musculus. The experiment in a line: Tested for the ability to protect against maximal electroshock seizure test; Activity at 300 mg/kg, but ED50 cannot be estimated. The class given is functional, organism-based. The arrangement: dose 300 mg/kg. In outline: as §1

By ED50 is commonly meant the dose at which the effect has come halfway, by size or by number of responders. On to `CSCC[C@H]1C(=O)N=C(N)N1C(=O)OCc1ccccc1`, for which the ED50 result in the data set with Mus musculus [1] and in the data set on Mus musculus [2] was “inactive” each time.

On to `C=CC[C@H]1C(=O)N=C(N)N1C(=O)OCc1ccccc1`, for which the ED50 came out at 53.3 mg/kg in the data set listed under Mus musculus [3] and 193 mg/kg in the data set with Mus musculus [4].

On to `NC1=NC(=O)[C@H](Cc2ccccc2)N1C(=O)OCc1ccccc1`, for which, in the data set with Mus musculus [1], the ED50 result is “inactive”. Moreover, the median effective dose (ED50) in the data set on Mus musculus [5] is greater than 1000 mg/kg.

`C[C@H]1C(=O)N=C(N)N1C(=O)OCc1ccccc1`: in the data set filed under Mus musculus [3], it took a dose of 171 mg/kg to reach the 50% effect level (ED50). Moreover, the ED50 result in the data set on Mus musculus [2] was “inactive”.

As a reminder, the TD50 is the dose at which the toxic effect under study appears in half of the subjects. Consider `CC[C@H]1C(=O)N=C(N)N1C(=O)OCc1ccccc1`, for which the ED50 is 69.2 mg/kg in the data set filed under Mus musculus [3], 223 mg/kg with Mus musculus [4], less than 500 mg/kg with Mus musculus [6] and 99.5 mg/kg in the data set on Mus musculus [8]. In [7], this molecule showed a TD50 of less than 500 mg/kg.

Consider `CCC[C@@H]1C(=O)N=C(N)N1C(=O)OCc1ccccc1`, for which the ED50 entry in the data set with Mus musculus [1] is “inactive”. The same molecule registered a median effective dose (ED50) with Mus musculus [4] of 374 mg/kg.

Turning to `CC(C)[C@H]1C(=O)N=C(N)N1C(=O)OCc1ccccc1`, the ED50 in the data set listed under Mus musculus [3] is 51.9 mg/kg; with Mus musculus [9] it was “Activity”.

As for `CCC[C@H]1C(=O)N=C(N)N1C(=O)OCc1ccccc1`, the ED50 worked out at 53.3 mg/kg in the data set listed under Mus musculus [3], 141 mg/kg in the data set with Mus musculus [4], 141 mg/kg in the data set on Mus musculus [10] and 80.2 mg/kg with Mus musculus [8]. In addition, the PI in data set [11] came to 1.3; in [12], 2.3. For the same molecule, the TD50 in data set [7] is 188 mg/kg.

Regarding `CC(C)C[C@H]1C(=O)N=C(N)N1C(=O)OCc1ccccc1`, the ED50 came to 141 mg/kg with Mus musculus [5] and 98.6 mg/kg in the data set with Mus musculus [8]. For the same molecule, the PI in [11] was determined as 2.5; in [12], 3.5.

For `NC1=NC(=O)[C@H](Cc2c[nH]c3ccccc23)N1C(=O)OCc1ccccc1`, in the data set with Mus musculus [1], the ED50 result was “inactive”. In the data set with Mus musculus [13], the ED50 result is “Activity”.

As for `NC(=O)CC[C@H]1C(=O)N=C(N)N1C(=O)OCc1ccccc1`, the ED50 result in the data set on Mus musculus [1] and in the data set on Mus musculus [2] was “inactive” each time.

In the case of `CCCC[C@H]1C(=O)N=C(N)N1C(=O)OCc1ccccc1`, the ED50 is greater than 1000 mg/kg in the data set listed under Mus musculus [3] and “Activity” in the data set with Mus musculus [9].

On to `O=C1NC(=O)C(c2ccccc2)(c2ccccc2)N1`, for which the ED50 entry in the data set on Mus musculus [14] is “inactive”.

For the molecule `NC1=NC(=O)[C@H](CSCc2ccccc2)N1C(=O)OCc1ccccc1`, the ED50 entry in the data set with Mus musculus [1] and with Mus musculus [2] was “inactive” in each case.

In the data set listed under Mus musculus [3], `CC1(C)C(=O)N=C(N)N1C(=O)OCc1ccccc1` gave an ED50 of 228 mg/kg. For the same molecule, the ED50 entry in the data set with Mus musculus [2] is “inactive”.

Consider `NC1=NC(=O)CN1C(=O)OCc1ccccc1`, for which the ED50 entry with Mus musculus [15] is listed as “Activity”. In the data set with Mus musculus [2], the ED50 entry was “inactive”.

Take `CCC(C)[C@H]1C(=O)N=C(N)N1C(=O)OCc1ccccc1` (stereo partly drawn): the median effective dose (ED50) in the data set filed under Mus musculus [3] was 74.4 mg/kg; in the data set on Mus musculus [4], 176 mg/kg.
